Assay results reported in BindingDB's records for doi:10.1021/acs.jmedchem.9b01547 (University of Oxford, 2020).

What was measured:
Utrophin [1] = biological target: T1, Utrophin (Homo sapiens, UniProt P46939); test: Activation of human utrophin-1 in iDMD cells by HTRF assay
How it was run: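 HTRF quantification of human utrophin protein in lysates of treated iDMD cells, read at 620 and 665 nm emission; top concentration 10 μM. EC50 by non-linear regression curve fit from 2 biological replicates, each with 3 technical replicates.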

Utrophin [2] = biological target: T1, Utrophin; test: Activation of human utrophin-1 in mouse mdx myoblasts by H2K-mdx utrnA-luc assay
How it was run: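 Firefly luciferase reporter gene assay in H2K-mdx utrnA-luc cells (mouse mdx myoblasts carrying a human muscle-specific utrophin A promoter). EC50 from non-linear regression curve fit of 2 biological replicates, 3 technical replicates each.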

T1 sequence (P46939 whole entry): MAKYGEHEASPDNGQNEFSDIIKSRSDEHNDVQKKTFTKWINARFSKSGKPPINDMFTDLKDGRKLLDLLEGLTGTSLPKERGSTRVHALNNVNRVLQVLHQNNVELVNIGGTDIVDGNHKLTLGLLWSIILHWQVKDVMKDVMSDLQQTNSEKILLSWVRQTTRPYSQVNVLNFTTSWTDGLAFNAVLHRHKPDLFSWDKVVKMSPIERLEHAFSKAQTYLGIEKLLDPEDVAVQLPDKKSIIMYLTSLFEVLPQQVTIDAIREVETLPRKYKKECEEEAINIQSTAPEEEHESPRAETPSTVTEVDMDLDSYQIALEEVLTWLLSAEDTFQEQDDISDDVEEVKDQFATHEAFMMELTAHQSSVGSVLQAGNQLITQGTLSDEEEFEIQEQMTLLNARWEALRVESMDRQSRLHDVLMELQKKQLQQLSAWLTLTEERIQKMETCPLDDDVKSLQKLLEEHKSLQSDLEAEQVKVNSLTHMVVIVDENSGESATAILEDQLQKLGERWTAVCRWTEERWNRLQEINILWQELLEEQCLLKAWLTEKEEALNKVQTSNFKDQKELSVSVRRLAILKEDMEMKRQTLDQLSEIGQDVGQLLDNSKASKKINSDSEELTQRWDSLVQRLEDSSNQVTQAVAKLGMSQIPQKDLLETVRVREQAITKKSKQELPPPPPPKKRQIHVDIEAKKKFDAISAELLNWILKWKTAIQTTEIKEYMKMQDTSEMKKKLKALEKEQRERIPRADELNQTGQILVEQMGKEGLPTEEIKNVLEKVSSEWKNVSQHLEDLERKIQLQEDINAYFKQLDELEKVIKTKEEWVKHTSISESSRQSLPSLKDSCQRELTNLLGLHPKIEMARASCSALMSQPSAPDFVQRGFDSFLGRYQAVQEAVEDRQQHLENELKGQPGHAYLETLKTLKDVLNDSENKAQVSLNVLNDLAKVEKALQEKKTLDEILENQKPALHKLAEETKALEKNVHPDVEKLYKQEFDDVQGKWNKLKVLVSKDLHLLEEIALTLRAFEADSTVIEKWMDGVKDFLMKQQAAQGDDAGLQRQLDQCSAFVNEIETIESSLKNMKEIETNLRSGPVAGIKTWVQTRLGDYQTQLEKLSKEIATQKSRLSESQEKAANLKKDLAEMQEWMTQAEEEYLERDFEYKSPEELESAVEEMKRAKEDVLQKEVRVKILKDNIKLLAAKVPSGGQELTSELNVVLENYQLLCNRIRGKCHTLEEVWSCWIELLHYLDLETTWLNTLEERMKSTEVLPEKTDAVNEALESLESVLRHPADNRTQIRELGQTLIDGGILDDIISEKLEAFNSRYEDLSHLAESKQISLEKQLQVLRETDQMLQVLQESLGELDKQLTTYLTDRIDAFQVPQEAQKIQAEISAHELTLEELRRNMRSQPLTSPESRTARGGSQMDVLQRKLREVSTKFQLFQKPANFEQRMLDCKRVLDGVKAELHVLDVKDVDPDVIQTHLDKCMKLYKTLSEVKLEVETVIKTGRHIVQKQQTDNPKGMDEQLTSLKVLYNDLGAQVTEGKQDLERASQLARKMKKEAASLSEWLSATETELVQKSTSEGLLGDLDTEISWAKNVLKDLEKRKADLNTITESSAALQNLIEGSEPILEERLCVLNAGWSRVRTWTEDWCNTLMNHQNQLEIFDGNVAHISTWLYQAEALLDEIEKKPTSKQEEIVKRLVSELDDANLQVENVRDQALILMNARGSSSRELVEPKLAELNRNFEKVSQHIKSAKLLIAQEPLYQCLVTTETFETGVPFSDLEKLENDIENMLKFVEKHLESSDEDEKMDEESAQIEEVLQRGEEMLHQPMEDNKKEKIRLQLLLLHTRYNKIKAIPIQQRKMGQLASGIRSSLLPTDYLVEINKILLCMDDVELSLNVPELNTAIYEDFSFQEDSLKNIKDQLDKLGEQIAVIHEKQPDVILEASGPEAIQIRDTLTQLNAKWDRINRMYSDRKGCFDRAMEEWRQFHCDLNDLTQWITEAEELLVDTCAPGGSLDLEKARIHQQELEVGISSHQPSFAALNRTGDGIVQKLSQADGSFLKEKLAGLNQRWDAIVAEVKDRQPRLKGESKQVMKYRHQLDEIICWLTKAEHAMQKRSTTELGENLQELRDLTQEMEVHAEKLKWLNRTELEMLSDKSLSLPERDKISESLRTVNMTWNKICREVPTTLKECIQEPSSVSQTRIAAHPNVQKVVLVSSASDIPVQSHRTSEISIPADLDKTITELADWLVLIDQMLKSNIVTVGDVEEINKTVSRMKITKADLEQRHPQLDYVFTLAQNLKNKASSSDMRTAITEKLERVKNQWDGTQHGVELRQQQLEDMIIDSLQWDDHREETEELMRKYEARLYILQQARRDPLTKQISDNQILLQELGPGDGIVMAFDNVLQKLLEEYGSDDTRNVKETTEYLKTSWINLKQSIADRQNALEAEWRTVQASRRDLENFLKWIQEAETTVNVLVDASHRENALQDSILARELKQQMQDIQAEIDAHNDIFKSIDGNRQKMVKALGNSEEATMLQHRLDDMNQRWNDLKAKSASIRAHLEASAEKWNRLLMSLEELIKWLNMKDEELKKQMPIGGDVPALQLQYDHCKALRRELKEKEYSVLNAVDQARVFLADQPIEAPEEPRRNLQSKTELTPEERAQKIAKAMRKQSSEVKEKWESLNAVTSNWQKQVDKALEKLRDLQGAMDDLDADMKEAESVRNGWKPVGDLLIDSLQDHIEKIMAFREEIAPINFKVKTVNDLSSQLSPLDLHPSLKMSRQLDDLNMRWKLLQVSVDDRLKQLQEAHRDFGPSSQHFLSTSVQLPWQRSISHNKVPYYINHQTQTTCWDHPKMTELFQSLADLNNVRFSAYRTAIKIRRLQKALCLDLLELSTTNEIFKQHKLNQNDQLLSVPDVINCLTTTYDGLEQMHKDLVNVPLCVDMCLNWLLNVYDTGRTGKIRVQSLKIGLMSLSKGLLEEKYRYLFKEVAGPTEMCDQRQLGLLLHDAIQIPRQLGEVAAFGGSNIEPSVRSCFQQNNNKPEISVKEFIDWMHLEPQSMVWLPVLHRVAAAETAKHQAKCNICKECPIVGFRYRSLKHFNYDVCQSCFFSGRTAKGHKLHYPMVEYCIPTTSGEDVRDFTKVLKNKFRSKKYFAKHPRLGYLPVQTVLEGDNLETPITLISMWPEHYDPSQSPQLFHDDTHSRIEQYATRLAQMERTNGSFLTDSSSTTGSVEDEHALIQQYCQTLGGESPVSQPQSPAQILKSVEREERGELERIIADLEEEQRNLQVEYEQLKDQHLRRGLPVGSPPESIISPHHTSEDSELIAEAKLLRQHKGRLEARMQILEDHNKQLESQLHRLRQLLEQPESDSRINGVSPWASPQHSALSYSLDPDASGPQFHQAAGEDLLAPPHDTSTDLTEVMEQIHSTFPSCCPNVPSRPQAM

Row | EC50 (Utrophin [1]) [nM] | EC50 (Utrophin [2]) [nM] | SMILES
1 | 8350 | 120 | CCS(=O)(=O)c1ccc2oc(-c3ccc4c(c3)[C@@H](O)[C@H](O)C=C4)nc2c1
2 | 1280 | 110 | CCS(=O)(=O)c1ccc2oc(-c3ccc4ccccc4c3)nc2c1 [BMN 195]
3 | > 10000 | 370 | CCS(=O)(=O)c1ccc2oc(-c3ccc4c(c3)C=C[C@H](O)[C@H]4O)nc2c1
